From PubChem BioAssay AID602194 (The Scripps Research Institute Molecular Screening Center, 2012)
About 140 (5.8%) of roughly 2,400 compounds were called active. Not all results are given here. A number with no mark means an inactive call.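 Rule for the calls: active = mean activation across replicates exceeds the hit threshold derived in the earlier primary screen (cut at about 18% in these data); inactive = the rest.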

molecular target: Mu-type opioid receptor (Homo sapiens) + Delta-type opioid receptor (Homo sapiens) (UniProt P35372+P41143); assay: agonists of MOR-DOR heterodimerization, counter-screen for MC4R biased agonist project, cell-based, luminescence (AID 602194); settings: U2OS PathHunter beta-arrestin, beta-gal luminescence; at 9.2 µM; stronger effect = higher value; percent of deltorphin B response, DMSO zero
Summary of the method: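 Repeats: triplicate; Test system: U2OS Mu-Delta cell line; Benchmarks: Deltorphin B 0.9 µM final as 100%, DMSO only as 0%; Measured by: beta-gal complementation luminescence; Schedule: 3 h compound exposure at 37 °C, 1 h room-temperature readout; Dosing: single dose, 9.2 µM final nominal compound concentration.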

Sequence of Mu-type opioid receptor (Homo sapiens) + Delta-type opioid receptor (Homo sapiens) (P35372 whole entry, looked up): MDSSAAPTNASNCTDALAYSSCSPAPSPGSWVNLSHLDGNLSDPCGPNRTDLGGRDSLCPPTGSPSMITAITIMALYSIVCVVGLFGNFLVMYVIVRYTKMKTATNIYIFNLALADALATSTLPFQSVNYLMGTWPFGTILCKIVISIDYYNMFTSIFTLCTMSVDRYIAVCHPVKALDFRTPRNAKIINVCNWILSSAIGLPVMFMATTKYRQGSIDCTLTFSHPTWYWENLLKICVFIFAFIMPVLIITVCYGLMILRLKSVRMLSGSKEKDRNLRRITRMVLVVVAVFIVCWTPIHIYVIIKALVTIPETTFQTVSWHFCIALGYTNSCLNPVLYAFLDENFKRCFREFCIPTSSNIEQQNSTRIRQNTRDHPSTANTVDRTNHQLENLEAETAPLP
Sequence of Mu-type opioid receptor (Homo sapiens) + Delta-type opioid receptor (Homo sapiens) (P41143 whole entry, looked up): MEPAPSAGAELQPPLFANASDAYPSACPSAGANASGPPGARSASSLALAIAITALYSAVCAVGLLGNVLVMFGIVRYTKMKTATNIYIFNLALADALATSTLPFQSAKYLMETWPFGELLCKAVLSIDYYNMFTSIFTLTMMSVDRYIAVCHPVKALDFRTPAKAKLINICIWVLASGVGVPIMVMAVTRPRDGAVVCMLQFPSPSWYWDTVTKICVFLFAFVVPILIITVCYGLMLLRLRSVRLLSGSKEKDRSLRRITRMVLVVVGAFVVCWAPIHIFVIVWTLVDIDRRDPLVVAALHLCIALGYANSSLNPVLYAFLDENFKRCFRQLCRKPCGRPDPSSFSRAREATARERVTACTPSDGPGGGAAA

| SMILES | activation |
| --- | --- |
| CC(C)Oc1c(Br)cc(Br)cc1/C=N/NC(N)=S | 9.18% |
| Clc1ccccc1Nc1nc(NCc2cccs2)nc2ccsc12 | 5.36% |
| COc1ccc(S(=O)(=O)N/N=C\c2ccc(OC)c(COc3ccc(C)cc3[N+](=O)[O-])c2)cc1 | 3.27% |
| O=C(CSc1ccccc1)Nc1nnc(/C=C/c2ccccc2)s1 | 6.5% |
| O=C(OC12CC3CC(CC(C3)C1)C2)c1ccc(NCc2cc(O)ccc2O)cc1 | 7.74% |
| COc1ccccc1NC(=O)Nc1nnc(Cc2ccc(F)cc2)s1 | 10.7% |
| O=C(COC(=O)c1cccc(Br)c1)Nc1cccc2c1C(=O)c1ccccc1C2=O | 6.2% |
| COCCN(CCOC)S(=O)(=O)c1ccc(C(=O)Nc2nc3c(s2)CCc2ccccc2-3)cc1 | 6.22% |
| COc1ccc2sc(-c3ccc(S(C)(=O)=O)cc3)c(C#Cc3cncn3C)c2c1 | 9.34% |
| Oc1ccccc1N1CCN(c2ncnc3sc(-c4ccccc4)cc23)CC1 | 3.28% |
| COc1ccc(Nc2ncnc3sc(-c4ccccc4)cc23)c(OC)c1 | 3.93% |
| COc1cccc(CNCCc2c[nH]c3ccccc23)c1OCc1ccccc1F | 39.6% (active) |
| O=C(NC1CCCCCC1)c1cccnc1Sc1ccc(Cl)cc1 | 3.4% |
| COc1ccc(C)c(Cn2c(-c3nonc3N)nc3ccccc32)c1 | 5.04% |
| COc1cc(/C=C2\Oc3ccc(C#Cc4ccc(O)cc4)cc3C2=O)cc(OC)c1 | 11.3% |
| S=C(NCCCc1cnc[nH]1)NCCCN(Cc1ccc(Cl)c(Cl)c1)c1ccc(Br)cn1 | 5.39% |
| CC(=O)c1sc(NC(=O)CCCOc2ccccc2C)nc1C | 7.21% |
| O=C(CCCCCN1C(=O)c2cccc3cccc(c23)C1=O)NCc1ccco1 | 9.12% |
| COc1ccc(S(=O)(=O)N2CCC(C(=O)OCC(=O)c3ccccc3)CC2)cc1[N+](=O)[O-] | 4.26% |
| CC(=O)Nc1cc(-c2ccccc2F)cn2c(-c3cccc(C(F)(F)F)c3)cnc12 | 2.54% |
| N#CC(=C1SC=CS1)c1nc(-c2ccccc2)cs1 | 3.11% |
| COc1ccc(/C=N/NC(=O)Nc2ccc3nsnc3c2)c(OC)c1 | 3.63% |
| COc1ccccc1-c1cc(NC(C)=O)c2ncc(-c3ccc(F)cc3)n2c1 | 4.19% |
| CCCCNc1c(-c2cccc(Sc3ccc(OC)cc3)c2)nc2ccccn12 | 6.07% |
| Cc1ccc(Nc2nnc(SCC(=O)c3cc4ccccc4o3)s2)cc1C | 4.48% |
